# Laboratory results from ChEMBL document CHEMBL1136377, “2,4-disubstituted pyrimidines: a novel class of KDR kinase inhibitors” (Bioorg Med Chem Lett, 2003).
# Columns and labels:
# [1] = biological target: T1, Vascular endothelial growth factor receptor 2 (Homo sapiens, UniProt P35968); assay: Biochemical inhibition of phosphorylation of a poly-Glu/Tyr (4:1) peptide substrate by isolated vascular endothelial growth factor receptor 2 (cloned and expressed as a GST-fusion protein).
# [2] = biological target: T1, Vascular endothelial growth factor receptor 2; assay: Biochemical inhibition of phosphorylation of a poly-Glu/Tyr (4:1) peptide substrate by isolated vascular endothelial growth factor receptor 2 (cloned and expressed as a GST-fusion protein)
# [3] = biological target: T2, Vascular endothelial growth factor receptor (Homo sapiens, UniProt P17948+P35916+P35968); assay: Inhibition of VEGFstimulated mitogenesis in human umbilical vein endothelial cells; assay type: functional, cell-based; details: endothelial cell
# [4] = biological target: VEGF-receptor 2 and Fibroblast growth factor receptor 1 (Homo sapiens) (UniProt P35968+P11362); assay: Selectivity for VEGF-receptor 2 (KDR) over FGF-receptor 1; assay type: protein assay
# VEGF-receptor 2 and Fibroblast growth factor receptor 1 (Homo sapiens), sequence (P11362 whole entry, looked up): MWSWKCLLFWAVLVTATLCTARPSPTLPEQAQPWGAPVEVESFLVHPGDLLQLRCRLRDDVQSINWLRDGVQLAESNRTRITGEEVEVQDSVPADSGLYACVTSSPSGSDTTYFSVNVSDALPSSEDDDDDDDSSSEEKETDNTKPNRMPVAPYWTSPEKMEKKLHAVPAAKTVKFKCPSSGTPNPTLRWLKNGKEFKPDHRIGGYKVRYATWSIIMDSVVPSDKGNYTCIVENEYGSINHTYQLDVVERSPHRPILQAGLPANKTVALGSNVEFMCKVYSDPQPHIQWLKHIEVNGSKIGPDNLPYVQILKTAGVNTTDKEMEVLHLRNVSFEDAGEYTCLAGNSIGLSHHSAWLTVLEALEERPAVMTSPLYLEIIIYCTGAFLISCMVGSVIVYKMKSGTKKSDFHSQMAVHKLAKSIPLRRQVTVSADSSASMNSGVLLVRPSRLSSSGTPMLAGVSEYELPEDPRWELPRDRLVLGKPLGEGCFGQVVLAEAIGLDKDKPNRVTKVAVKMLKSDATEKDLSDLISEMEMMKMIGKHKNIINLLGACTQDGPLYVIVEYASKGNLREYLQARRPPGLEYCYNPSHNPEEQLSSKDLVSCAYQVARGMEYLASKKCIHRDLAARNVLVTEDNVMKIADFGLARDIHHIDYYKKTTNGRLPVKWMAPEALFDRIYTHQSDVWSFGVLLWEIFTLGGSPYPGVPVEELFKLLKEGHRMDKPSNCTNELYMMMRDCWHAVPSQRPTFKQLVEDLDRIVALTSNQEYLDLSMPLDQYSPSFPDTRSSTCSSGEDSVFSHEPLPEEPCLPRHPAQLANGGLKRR
# VEGF-receptor 2 and Fibroblast growth factor receptor 1 (Homo sapiens), sequence (P35968 whole entry, looked up): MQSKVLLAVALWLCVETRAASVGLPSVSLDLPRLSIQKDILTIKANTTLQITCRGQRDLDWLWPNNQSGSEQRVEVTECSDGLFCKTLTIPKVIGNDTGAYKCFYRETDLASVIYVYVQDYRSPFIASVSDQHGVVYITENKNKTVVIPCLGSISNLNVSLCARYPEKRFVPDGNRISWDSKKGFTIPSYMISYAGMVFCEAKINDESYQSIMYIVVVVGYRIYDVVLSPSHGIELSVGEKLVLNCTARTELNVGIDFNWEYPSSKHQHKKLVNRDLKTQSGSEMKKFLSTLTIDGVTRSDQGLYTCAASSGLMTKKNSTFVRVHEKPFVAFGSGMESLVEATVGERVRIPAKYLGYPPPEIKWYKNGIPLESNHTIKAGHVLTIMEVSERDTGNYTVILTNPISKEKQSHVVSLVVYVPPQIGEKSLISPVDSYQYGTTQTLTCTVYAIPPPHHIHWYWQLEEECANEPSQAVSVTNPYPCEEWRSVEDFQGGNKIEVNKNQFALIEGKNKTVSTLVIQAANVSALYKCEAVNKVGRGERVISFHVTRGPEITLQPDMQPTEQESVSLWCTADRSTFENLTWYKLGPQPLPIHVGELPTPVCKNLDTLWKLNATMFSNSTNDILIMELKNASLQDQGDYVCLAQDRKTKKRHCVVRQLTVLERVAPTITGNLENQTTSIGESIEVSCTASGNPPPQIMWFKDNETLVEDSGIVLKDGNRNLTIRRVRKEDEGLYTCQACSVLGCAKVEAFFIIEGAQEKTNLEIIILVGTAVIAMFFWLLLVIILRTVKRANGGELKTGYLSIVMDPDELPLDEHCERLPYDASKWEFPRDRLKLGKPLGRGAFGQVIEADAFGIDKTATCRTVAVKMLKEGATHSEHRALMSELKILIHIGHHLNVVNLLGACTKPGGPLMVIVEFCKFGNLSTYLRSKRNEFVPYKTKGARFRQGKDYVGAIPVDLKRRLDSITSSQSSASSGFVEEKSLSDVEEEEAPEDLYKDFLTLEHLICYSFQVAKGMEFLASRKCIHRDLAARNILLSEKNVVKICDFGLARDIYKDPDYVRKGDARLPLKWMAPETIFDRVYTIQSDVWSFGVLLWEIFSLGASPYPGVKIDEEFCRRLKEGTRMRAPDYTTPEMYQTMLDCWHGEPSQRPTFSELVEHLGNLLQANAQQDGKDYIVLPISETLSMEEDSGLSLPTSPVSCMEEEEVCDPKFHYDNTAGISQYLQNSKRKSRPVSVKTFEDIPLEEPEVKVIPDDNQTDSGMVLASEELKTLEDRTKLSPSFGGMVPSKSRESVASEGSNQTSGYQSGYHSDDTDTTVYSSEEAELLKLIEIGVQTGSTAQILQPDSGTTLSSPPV
# [5] = biological target: Vascular endothelial growth factor receptor 2 and 3 (KDR and Flt-4) (Homo sapiens) (UniProt P35916+P35968); assay: Selectivity for VEGF-receptor 2 (KDR) over VEGF-receptor 3 (FLT-4); assay type: protein assay
# Vascular endothelial growth factor receptor 2 and 3 (KDR and Flt-4) (Homo sapiens), sequence (P35916 whole entry, looked up): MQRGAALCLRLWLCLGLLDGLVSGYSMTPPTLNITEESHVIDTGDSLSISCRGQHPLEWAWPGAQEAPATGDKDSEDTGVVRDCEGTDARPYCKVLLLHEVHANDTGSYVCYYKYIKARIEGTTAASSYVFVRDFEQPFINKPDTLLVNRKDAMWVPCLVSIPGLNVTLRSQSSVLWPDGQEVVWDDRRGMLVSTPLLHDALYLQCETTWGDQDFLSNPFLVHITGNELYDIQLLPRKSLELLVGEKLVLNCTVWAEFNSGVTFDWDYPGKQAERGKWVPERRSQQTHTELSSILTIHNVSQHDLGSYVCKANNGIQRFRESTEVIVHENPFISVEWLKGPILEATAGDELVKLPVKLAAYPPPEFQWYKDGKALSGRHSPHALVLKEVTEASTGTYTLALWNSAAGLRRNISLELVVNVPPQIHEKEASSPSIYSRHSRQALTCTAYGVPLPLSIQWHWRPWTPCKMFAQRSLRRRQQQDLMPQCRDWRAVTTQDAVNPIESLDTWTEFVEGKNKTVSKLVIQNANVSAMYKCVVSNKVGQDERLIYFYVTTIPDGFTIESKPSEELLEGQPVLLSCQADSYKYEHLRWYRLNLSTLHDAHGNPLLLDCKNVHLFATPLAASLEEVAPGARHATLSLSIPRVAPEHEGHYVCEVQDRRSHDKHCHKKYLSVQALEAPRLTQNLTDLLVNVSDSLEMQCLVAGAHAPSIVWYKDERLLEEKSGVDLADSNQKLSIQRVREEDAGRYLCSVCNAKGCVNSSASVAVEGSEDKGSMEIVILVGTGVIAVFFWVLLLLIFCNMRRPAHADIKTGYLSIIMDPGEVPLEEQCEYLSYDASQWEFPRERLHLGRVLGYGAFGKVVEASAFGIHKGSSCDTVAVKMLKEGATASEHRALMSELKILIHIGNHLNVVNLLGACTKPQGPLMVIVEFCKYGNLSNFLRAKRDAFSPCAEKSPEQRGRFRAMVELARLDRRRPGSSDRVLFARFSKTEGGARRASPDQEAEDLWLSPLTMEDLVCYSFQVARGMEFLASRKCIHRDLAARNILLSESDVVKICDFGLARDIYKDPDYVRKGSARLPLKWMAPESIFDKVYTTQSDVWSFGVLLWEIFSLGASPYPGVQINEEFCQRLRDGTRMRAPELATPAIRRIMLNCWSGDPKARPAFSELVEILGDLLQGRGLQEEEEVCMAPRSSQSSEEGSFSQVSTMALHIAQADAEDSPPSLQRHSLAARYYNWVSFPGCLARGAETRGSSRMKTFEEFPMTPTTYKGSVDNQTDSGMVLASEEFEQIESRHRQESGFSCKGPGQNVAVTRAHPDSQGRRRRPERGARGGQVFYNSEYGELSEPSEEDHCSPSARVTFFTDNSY
# Vascular endothelial growth factor receptor 2 and 3 (KDR and Flt-4) (Homo sapiens), sequence (P35968 whole entry, looked up): as the sequence (P35968 whole entry, looked up) above
# [6] = biological target: Vascular endothelial growth factor receptor 1 and 2 (Flt-1 and KDR) (Homo sapiens) (UniProt P17948+P35968); assay: Selectivity for VEGF-receptor 2 (KDR) over VEGF-receptor 1 (FLT-1); assay type: protein assay
# Vascular endothelial growth factor receptor 1 and 2 (Flt-1 and KDR) (Homo sapiens), sequence (P17948 whole entry, looked up): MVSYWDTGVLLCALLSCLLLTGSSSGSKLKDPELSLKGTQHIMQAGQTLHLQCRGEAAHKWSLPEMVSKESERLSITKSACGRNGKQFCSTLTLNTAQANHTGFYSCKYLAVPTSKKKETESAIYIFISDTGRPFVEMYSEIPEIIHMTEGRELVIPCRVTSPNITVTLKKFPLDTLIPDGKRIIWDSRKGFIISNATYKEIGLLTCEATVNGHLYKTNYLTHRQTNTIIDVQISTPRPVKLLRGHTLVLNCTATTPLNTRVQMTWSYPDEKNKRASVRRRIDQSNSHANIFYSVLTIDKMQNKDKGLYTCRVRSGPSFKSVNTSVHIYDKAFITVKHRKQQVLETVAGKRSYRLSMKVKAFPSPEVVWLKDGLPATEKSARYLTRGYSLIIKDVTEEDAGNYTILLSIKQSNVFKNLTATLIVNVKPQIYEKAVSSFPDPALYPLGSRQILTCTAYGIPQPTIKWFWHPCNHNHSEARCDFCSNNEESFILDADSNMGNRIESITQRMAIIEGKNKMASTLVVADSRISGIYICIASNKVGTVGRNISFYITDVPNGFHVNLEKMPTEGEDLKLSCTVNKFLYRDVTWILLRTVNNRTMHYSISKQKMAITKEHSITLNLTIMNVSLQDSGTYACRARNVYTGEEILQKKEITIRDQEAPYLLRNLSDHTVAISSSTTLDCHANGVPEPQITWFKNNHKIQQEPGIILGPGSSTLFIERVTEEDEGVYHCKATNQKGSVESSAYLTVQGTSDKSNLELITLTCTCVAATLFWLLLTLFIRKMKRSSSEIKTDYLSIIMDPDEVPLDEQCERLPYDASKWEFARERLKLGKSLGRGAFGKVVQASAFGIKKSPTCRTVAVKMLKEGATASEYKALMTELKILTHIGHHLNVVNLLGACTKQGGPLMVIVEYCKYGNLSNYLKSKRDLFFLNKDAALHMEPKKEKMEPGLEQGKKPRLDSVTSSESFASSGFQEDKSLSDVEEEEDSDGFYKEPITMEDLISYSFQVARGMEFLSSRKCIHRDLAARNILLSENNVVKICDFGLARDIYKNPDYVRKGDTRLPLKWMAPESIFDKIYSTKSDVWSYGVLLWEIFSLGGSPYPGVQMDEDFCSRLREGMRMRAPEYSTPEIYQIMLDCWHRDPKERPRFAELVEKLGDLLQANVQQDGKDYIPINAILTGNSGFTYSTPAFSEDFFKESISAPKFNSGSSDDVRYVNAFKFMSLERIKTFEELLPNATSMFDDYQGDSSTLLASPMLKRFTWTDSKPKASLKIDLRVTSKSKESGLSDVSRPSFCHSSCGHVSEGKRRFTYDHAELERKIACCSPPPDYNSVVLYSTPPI
# Vascular endothelial growth factor receptor 1 and 2 (Flt-1 and KDR) (Homo sapiens), sequence (P35968 whole entry, looked up): as the sequence (P35968 whole entry, looked up) above
# [7] = biological target: T2, Vascular endothelial growth factor receptor; assay: Inhibition of VEGF-stimulated mitogenesis in human umbilical vein endothelial cells at 500 nM; assay type: functional, cell-based; details: Endothelial cell
# [8] = biological target: VEGF-receptor 2 and tyrosine-protein kinase SRC (Homo sapiens) (UniProt P12931+P35968); assay: Selectivity for VEGF-receptor (KDR) over c-SRC; assay type: protein assay
# [9] = biological target: VEGF-receptor 2 and PDGF-receptor beta (KDR and PDGFR beta) (Homo sapiens) (UniProt P09619+P35968); assay: Selectivity for VEGF-receptor 2 (KDR) over PDGF-receptor beta; assay type: protein assay
# [10] = Partition coefficient (logP); assay type: physicochemical; details: octanol/water
# In short: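 Partition coefficient measured by HPLC analysis of an octanol/phosphate buffer (pH 7.4) system.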
# [11] = Plasma clearance was determined; assay type: ADME, organism-based, Canis lupus familiaris; details: dog
# [12] = biological target: VEGF-receptor 2 and Fibroblast growth factor receptor 2 (Homo sapiens) (UniProt P35968+P21802); assay: Selectivity for VEGF-receptor 2 (KDR) over FGF-receptor 2; assay type: protein assay
# [13] = Volume distribution constant was determined; assay type: ADME, organism-based, Canis lupus familiaris; details: dog, in vivo; read-out: Vdss
# [14] = biological target: T2, Vascular endothelial growth factor receptor; assay: Inhibition of VEGFstimulated mitogenesis in human umbilical vein endothelial cells.; assay type: functional, cell-based; details: endothelial cell
# [15] = Half life period was determined; assay type: ADME, organism-based, Canis lupus familiaris; details: dog, in vivo
# T1 sequence (P35968 whole entry, the tested form may be a part): as the sequence (P35968 whole entry, looked up) above
smiles,measurement,setting,value
Cc1cc(C)cc(Nc2cc(-n3ccnc3-c3ccccc3)ncn2)c1,IC50,[1],1810 nM
c1ccc(-c2nccn2-c2ccnc(Nc3ccccn3)n2)cc1,IC50,[1],6830 nM
COc1cc(Nc2nccc(-n3ccnc3-c3ccccc3)n2)cc(C(F)(F)F)c1,IC50,[1],19000 nM
Cc1cc(CO)cc(Nc2nccc(-n3ccnc3-c3ccccc3)n2)c1,IC50,[2],9 nM
same,IC50,[3],23 nM
c1ccc(-c2nccn2-c2ccnc(Nc3ccncc3)n2)cc1,IC50,[1],273 nM
c1ccc(Nc2nccc(-n3ccnc3-c3ccccc3)n2)cc1,Selectivity,[4],295
same,Selectivity,[5],5
same,Selectivity,[6],13
same,inhibition,[7],8%
same,IC50,[1],105 nM
same,Selectivity,[8],11
COc1ccccc1Nc1nccc(-n2ccnc2-c2ccccc2)n1,IC50,[1],289 nM
Cc1cc(C)cc(Nc2cc(-n3ccnc3-c3ccccc3)ccn2)c1,IC50,[1],892 nM
COc1cccc(Nc2nccc(-n3ccnc3-c3ccccc3)n2)c1,IC50,[1],20 nM
same,IC50,[3],88 nM
COc1ccc(Nc2nccc(-n3ccnc3-c3ccccc3)n2)cc1,IC50,[1],392 nM
Cc1cc(C)cc(Nc2nccc(-n3ccnc3-c3ccccc3)n2)c1,Selectivity,[4],606
same,Selectivity,[5],5
same,Selectivity,[9],6
same,logP,[10],3.74
same,Selectivity,[6],30
same,clearance,[11],30.1 mL/min/kg
same,Selectivity,[12],261
same,Vd,[13],1.11 L/kg
same,IC50,[14],19 nM
same,IC50,[1],6 nM
same,Selectivity,[8],10
same,half-life,[15],42.6 min
COc1cc(Nc2nccc(-n3ccnc3-c3ccccc3)n2)cc(OC)c1,IC50,[1],5 nM
same,IC50,[3],22 nM
[O-][n+]1cccc(Nc2nccc(-n3ccnc3-c3ccccc3)n2)c1,IC50,[1],3570 nM
CC(=O)N1CCN(Cc2cc(C)cc(Nc3nccc(-n4ccnc4-c4ccccc4)n3)c2)CC1,IC50,[1],32 nM
same,IC50,[3],396 nM
Clc1cccc(Nc2nccc(-n3ccnc3-c3ccccc3)n2)c1,IC50,[1],25 nM
FC(F)(F)c1cccc(Nc2nccc(-n3ccnc3-c3ccccc3)n2)c1,IC50,[1],10 nM
same,IC50,[3],303 nM
Cc1ccccc1Nc1nccc(-n2ccnc2-c2ccccc2)n1,IC50,[1],3080 nM
FC(F)(F)c1cc(Nc2nccc(-n3ccnc3-c3ccccc3)n2)cc(C(F)(F)F)c1,IC50,[1],77 nM
Cc1cc(Nc2nccc(-n3ccnc3-c3ccccc3)n2)cc(C(F)(F)F)c1,IC50,[1],5 nM
same,IC50,[3],26 nM
Cc1cccc(Nc2nccc(-n3ccnc3-c3ccccc3)n2)c1,Selectivity,[4],1020
same,Selectivity,[5],13
same,Selectivity,[9],22
same,Selectivity,[6],103
same,Selectivity,[12],686
same,IC50,[14],151 nM
same,IC50,[1],18 nM
same,Selectivity,[8],11
Cc1cc(C)cc(Nc2nccc(-n3cc(C)nc3-c3ccccc3)n2)c1,IC50,[1],450 nM
c1ccc(-c2nccn2-c2ccnc(Nc3cccnc3)n2)cc1,IC50,[1],340 nM
Cc1ccc(Nc2nccc(-n3ccnc3-c3ccccc3)n2)cc1,IC50,[1],279 nM
Clc1cc(Cl)cc(Nc2nccc(-n3ccnc3-c3ccccc3)n2)c1,IC50,[1],26 nM
